This passage reports Activity results from ChEMBL document CHEMBL4043093, “2-Oxo-3, 4-dihydropyrimido[4, 5-d]pyrimidinyl derivatives as new irreversible pan fibroblast growth factor receptor (FGFR) inhibitors” (Eur J Med Chem, 2017).

In test [1] the target is Mitogen-activated protein kinase kinase kinase 6 (Homo sapiens) (UniProt O95382). As to the kind of experiment: Inhibition of wild-type human partial length ASK2 (M278 to R972 residues) expressed in HEK293 cells assessed as residual activity at 1000 nM after 30 mins by Kinomescan method relative to control. It is filed as cell-based.
Test [2] deals with Calcium/calmodulin-dependent protein kinase kinase 1 (Homo sapiens) (UniProt Q8N5S9). Briefly: Inhibition of wild-type human partial length CAMKK1 (R65 to E414 residues) expressed in Escherichia coli BL21 assessed as residual activity at 1000 nM after 30 mins by Kinomescan method relative to control.
Test [3] addresses Peripheral plasma membrane protein CASK (Homo sapiens) (UniProt O14936). Briefly: Inhibition of wild-type human partial length CASK (M1 to H315 residues) expressed in HEK293 cells assessed as residual activity at 1000 nM after 30 mins by Kinomescan method relative to control. It is filed as cell-based.
Test [4] addresses Cyclin-dependent kinase 13 (Homo sapiens) (UniProt Q14004). Briefly: Inhibition of wild-type human partial length CDC2L5 (H675 to S1054 residues) expressed in HEK293 cells assessed as residual activity at 1000 nM after 30 mins by Kinomescan method relative to control. It is filed as cell-based.
Test [5] concerns the target Serine/threonine-protein kinase Chk1 (Homo sapiens) (UniProt O14757). Briefly: Inhibition of wild-type human partial length CHEK1 (M1 to G289 residues) expressed in Escherichia coli BL21 assessed as residual activity at 1000 nM after 30 mins by Kinomescan method relative to control.
The subject of test [6] is Epidermal growth factor receptor (Homo sapiens), P00533 [UNDEFINED MUTATION]. Briefly: Inhibition of human partial length EGFR E746-A750del mutant expressed in Escherichia coli BL21 assessed as residual activity at 1000 nM after 30 mins by Kinomescan method relative to control. The method, boiled down: (§1)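 KINOMEscan binding panel of 456 kinases, with the test compound at a single concentration of 1 µM. Read-out is Percent Control.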

Test [7] deals with Tyrosine-protein kinase Fer (Homo sapiens) (UniProt P16591). Briefly: Inhibition of wild-type human partial length FER (S542 to T822 residues) expressed in Escherichia coli BL21 assessed as residual activity at 1000 nM after 30 mins by Kinomescan method relative to control.
Test [8] addresses Tyrosine-protein kinase Fgr (Homo sapiens) (UniProt P09769). As to the kind of experiment: Inhibition of wild-type human partial length FGR (L233 to T529 residues) expressed in Escherichia coli BL21 assessed as residual activity at 1000 nM after 30 mins by Kinomescan method relative to control.
Test [9] addresses Tyrosine-protein kinase FRK (Homo sapiens) (UniProt P42685). Briefly: Inhibition of wild-type human partial length FRK (A215 to F503 residues) expressed in Escherichia coli BL21 assessed as residual activity at 1000 nM after 30 mins by Kinomescan method relative to control.
Test [10] deals with Interleukin-1 receptor-associated kinase 4 (Homo sapiens) (UniProt Q9NWZ3). Briefly: Inhibition of wild-type human partial length IRAK4 (M1 to S460 residues) expressed in HEK293 cells assessed as residual activity at 1000 nM after 30 mins by Kinomescan method relative to control. It is filed as cell-based.
In test [11] the test system is Mast/stem cell growth factor receptor Kit (Homo sapiens), P10721 [D816V]. As to the kind of experiment: Inhibition of human partial length KIT D816V mutant (I571 to D952 residues) expressed in Escherichia coli BL21 assessed as residual activity at 1000 nM after 30 mins by Kinomescan method relative to control. The method, boiled down: as §1
For test [12], the target named is Mitogen-activated protein kinase kinase kinase kinase 4 (Homo sapiens) (UniProt O95819). As to the kind of experiment: Inhibition of wild-type human partial length MAP4K4 (M1 to R310 residues) expressed in Escherichia coli BL21 assessed as residual activity at 1000 nM after 30 mins by Kinomescan method relative to control.
For another test, the system named is Plasmodium falciparum. As to the kind of experiment: Inhibition of wild-type Plasmodium falciparum full length CDPK1 (M1 to S524 residues) expressed in HEK293 cells assessed as residual activity at 1000 nM after 30 mins by Kinomescan method relative to control. In kind it is cell-based. The method, boiled down: (§2)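 Single-point screen at a fixed 1 µM, run within a 456-kinase DiscoveRx KINOMEscan panel. Each kinase's read-out is Percent Control, i.e. signal relative to a control without compound. Hits were scored by a Percent Control < 35 cut-off, and an S(35) selectivity score was calculated across the non-mutant kinases.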

The test system of test [13] is Phosphatidylinositol 4,5-bisphosphate 3-kinase catalytic subunit alpha isoform (Homo sapiens), P42336 [E545K]. As to the kind of experiment: Inhibition of human partial length PIK3CA E545K mutant (R108 to N1068 residues) expressed in HEK293 cells assessed as residual activity at 1000 nM after 30 mins by Kinomescan method relative to control. In kind it is cell-based. The method, boiled down:
as §1

In test [14] the target is 1-phosphatidylinositol 3-phosphate 5-kinase (Homo sapiens) (UniProt Q9Y2I7). As to the kind of experiment: Inhibition of wild-type human partial length PIKFYVE (F1512 to C2098 residues) expressed in HEK293 cells assessed as residual activity at 1000 nM after 30 mins by Kinomescan method relative to control. In kind it is cell-based.
The target of test [15] is Serine/threonine-protein kinase PLK1 (Homo sapiens) (UniProt P53350). As to the kind of experiment: Inhibition of wild-type human partial length PLK1 (A33 to F325 residues) expressed in HEK293 cells assessed as residual activity at 1000 nM after 30 mins by Kinomescan method relative to control. It is filed as cell-based.
Test [16] has as its target Serine/threonine-protein kinase PRP4 homolog (Homo sapiens) (UniProt Q13523). As to the kind of experiment: Inhibition of wild-type human partial length PRP4 (D657 to I1007 residues) expressed in Escherichia coli BL21 assessed as residual activity at 1000 nM after 30 mins by Kinomescan method relative to control.
Test [17] deals with Proto-oncogene tyrosine-protein kinase receptor Ret (Homo sapiens), P07949 [M918T]. Briefly: Inhibition of human partial length RET M918T mutant (E713 to D1014 residues) expressed in Escherichia coli BL21 assessed as residual activity at 1000 nM after 30 mins by Kinomescan method relative to control. The method, boiled down: as §2
Test [18] addresses Ribosomal protein S6 kinase alpha-2 (Homo sapiens) (UniProt Q15349). Briefly: Inhibition of wild-type human partial length N-terminal RSK2 kinase domain 1 (M1 to D394 residues) expressed in HEK293 cells assessed as residual activity at 1000 nM after 30 mins by Kinomescan method relative to control. It is filed as cell-based.
For test [19], the target named is Ribosomal protein S6 kinase beta-1 (Homo sapiens) (UniProt P23443). As to the kind of experiment: Inhibition of wild-type human partial length S6K1 (M1 to S421 residues) expressed in HEK293 cells assessed as residual activity at 1000 nM after 30 mins by Kinomescan method relative to control. In kind it is cell-based.
For test [20], the target named is Serine/threonine-protein kinase Sgk3 (Homo sapiens) (UniProt Q96BR1). Briefly: Inhibition of wild-type human partial length SGK3 (M119 to L496 residues) expressed in HEK293 cells assessed as residual activity at 1000 nM after 30 mins by Kinomescan method relative to control. It is filed as cell-based.
Test [21] deals with NT-3 growth factor receptor (Homo sapiens) (UniProt Q16288). As to the kind of experiment: Inhibition of wild-type human partial length TRKC (Q531 to G825 residues) expressed in HEK293 cells assessed as residual activity at 1000 nM after 30 mins by Kinomescan method relative to control. It is filed as cell-based.
Sequence of NT-3 growth factor receptor (Homo sapiens) (Q16288 32-839 limits assumed): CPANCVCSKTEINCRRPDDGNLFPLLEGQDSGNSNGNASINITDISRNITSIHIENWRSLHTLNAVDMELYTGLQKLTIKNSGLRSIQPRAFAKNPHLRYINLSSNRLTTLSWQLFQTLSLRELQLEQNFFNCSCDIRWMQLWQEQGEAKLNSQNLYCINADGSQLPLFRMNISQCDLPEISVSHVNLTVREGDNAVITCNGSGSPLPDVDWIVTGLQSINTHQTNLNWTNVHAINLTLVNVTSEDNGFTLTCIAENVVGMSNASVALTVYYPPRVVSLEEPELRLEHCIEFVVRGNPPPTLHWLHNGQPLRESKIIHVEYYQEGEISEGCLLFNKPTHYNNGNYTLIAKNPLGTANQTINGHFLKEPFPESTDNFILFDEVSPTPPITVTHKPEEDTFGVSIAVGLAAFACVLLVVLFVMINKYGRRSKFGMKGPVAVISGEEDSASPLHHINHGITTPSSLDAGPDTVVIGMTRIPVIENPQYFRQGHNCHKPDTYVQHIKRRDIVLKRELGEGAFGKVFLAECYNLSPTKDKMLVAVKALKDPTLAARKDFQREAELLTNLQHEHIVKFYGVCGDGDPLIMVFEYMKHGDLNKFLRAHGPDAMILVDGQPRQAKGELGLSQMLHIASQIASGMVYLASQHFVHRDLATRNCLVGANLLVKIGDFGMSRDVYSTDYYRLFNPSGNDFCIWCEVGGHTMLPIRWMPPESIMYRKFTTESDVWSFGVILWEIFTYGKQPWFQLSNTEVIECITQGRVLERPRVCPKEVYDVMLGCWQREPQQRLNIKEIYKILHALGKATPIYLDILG

Sequence of Mitogen-activated protein kinase kinase kinase kinase 4 (Homo sapiens) (O95819 2-1239 limits assumed): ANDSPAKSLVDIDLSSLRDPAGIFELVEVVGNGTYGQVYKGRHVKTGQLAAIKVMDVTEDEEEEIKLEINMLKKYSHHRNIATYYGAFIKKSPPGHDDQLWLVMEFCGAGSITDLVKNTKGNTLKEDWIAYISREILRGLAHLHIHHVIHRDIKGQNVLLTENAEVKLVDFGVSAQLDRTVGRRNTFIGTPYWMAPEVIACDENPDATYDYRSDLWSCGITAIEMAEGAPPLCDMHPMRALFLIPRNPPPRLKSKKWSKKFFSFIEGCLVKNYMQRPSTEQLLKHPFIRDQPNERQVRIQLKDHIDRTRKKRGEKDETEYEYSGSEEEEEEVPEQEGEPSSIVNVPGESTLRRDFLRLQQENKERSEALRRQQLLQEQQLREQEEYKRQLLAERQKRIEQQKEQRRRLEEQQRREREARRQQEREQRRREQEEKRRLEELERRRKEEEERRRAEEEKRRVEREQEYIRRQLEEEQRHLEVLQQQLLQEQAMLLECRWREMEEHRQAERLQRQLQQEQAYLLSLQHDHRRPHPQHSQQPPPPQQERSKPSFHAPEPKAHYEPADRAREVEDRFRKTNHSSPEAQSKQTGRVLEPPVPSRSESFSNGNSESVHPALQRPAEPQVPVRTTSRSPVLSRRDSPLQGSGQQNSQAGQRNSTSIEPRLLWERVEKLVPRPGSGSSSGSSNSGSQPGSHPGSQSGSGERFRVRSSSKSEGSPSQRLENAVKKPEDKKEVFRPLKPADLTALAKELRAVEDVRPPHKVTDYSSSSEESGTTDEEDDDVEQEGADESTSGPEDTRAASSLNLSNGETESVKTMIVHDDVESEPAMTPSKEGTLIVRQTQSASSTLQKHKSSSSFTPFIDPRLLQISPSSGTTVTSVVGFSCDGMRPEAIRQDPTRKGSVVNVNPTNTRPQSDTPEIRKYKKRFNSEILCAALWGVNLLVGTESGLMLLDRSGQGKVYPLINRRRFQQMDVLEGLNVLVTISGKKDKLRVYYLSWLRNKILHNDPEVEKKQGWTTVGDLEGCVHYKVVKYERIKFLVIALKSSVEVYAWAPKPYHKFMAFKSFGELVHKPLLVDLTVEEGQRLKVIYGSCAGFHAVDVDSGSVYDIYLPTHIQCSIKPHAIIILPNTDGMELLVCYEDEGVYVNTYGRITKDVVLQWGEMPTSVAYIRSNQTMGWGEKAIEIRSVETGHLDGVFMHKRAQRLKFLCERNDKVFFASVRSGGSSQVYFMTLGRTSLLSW
Sequence of Peripheral plasma membrane protein CASK (Homo sapiens) (O14936 whole entry, the tested form may be a part): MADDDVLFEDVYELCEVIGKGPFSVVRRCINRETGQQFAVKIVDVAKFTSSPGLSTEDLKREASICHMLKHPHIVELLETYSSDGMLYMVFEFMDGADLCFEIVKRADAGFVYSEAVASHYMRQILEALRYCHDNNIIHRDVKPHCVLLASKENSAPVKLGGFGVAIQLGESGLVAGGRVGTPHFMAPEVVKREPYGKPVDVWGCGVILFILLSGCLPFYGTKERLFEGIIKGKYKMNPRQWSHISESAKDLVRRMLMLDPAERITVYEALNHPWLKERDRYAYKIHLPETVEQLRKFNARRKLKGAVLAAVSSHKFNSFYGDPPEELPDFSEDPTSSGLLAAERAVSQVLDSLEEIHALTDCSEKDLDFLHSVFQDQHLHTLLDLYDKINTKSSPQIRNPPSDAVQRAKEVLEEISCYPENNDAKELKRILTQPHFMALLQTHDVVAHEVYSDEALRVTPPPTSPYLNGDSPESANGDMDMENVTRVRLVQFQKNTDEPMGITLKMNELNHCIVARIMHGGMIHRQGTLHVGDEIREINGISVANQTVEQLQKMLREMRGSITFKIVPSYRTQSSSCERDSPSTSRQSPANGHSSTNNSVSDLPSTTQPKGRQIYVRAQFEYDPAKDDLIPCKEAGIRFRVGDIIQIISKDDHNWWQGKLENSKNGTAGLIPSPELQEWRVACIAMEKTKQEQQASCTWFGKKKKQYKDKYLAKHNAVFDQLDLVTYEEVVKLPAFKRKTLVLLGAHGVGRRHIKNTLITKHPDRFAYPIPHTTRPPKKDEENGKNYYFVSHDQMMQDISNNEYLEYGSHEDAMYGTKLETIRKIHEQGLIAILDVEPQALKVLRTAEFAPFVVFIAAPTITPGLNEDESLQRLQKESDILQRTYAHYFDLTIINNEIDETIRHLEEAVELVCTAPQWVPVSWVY
Sequence of 1-phosphatidylinositol 3-phosphate 5-kinase (Homo sapiens) (Q9Y2I7 whole entry, the tested form may be a part): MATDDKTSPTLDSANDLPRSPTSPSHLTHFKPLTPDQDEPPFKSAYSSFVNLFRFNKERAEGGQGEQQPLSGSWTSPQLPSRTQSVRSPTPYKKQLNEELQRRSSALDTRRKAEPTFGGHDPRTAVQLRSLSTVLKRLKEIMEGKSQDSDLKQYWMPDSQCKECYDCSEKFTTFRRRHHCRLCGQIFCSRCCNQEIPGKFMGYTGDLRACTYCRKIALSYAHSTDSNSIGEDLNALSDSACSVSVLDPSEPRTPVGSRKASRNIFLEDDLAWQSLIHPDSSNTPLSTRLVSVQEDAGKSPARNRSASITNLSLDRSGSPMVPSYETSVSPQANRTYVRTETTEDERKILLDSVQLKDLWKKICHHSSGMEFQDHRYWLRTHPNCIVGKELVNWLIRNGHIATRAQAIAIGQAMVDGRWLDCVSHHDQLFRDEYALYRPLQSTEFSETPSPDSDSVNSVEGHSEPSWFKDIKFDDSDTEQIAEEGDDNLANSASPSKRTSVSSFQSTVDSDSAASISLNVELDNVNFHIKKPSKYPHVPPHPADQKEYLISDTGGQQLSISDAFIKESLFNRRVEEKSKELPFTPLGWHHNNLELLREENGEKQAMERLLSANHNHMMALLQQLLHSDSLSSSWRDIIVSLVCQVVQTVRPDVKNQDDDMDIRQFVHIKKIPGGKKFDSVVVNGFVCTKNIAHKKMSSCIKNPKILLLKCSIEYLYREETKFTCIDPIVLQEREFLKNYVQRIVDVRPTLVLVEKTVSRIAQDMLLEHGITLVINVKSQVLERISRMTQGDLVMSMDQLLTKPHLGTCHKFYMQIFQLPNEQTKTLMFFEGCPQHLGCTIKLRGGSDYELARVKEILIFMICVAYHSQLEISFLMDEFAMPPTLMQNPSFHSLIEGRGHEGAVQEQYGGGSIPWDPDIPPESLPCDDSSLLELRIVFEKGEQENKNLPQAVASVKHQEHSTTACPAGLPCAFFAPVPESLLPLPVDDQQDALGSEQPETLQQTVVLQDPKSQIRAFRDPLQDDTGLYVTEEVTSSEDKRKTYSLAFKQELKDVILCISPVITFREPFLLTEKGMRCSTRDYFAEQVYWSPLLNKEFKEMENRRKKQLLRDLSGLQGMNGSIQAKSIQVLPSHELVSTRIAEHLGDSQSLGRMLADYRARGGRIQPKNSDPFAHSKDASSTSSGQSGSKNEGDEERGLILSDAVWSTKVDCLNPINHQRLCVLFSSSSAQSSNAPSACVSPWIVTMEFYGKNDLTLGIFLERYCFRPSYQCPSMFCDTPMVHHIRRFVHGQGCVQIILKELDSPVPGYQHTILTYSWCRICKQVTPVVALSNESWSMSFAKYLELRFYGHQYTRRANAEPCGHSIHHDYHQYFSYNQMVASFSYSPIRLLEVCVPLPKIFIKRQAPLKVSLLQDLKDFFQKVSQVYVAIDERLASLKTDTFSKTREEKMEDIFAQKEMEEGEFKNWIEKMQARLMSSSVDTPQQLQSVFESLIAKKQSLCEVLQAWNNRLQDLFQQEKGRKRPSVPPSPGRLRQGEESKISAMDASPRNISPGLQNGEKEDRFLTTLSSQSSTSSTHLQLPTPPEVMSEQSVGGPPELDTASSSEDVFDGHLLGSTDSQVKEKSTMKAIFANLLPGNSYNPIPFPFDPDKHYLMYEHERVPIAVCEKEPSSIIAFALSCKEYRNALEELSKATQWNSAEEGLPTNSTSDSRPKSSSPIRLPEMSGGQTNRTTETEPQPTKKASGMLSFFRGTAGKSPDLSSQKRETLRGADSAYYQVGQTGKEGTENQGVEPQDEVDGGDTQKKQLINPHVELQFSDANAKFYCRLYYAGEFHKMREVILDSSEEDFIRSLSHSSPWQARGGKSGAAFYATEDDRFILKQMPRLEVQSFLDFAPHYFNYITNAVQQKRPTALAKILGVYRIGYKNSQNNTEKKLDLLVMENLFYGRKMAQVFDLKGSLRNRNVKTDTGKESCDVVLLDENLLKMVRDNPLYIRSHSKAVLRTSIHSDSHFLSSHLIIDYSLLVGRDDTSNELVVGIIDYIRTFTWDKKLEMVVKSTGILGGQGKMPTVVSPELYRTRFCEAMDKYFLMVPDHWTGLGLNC

As to `COc1cc(OC)c(Cl)c(N2Cc3cnc(Nc4ccc(F)cc4)nc3N(C3CCN(C(=O)/C=C/CN(C)C)CC3)C2=O)c1Cl`, the Activity in test [1] was determined as 100%; in [2] it was 93%; in [3], 96%; in test [4] it was 100%; in test [5] it was 100%; in test [6], 100%. For the same compound, the Activity in [7] is 67%; in test [8] it was 19%; in [9], 59%; in test [10], 100%; in [11], 41%; in [12], 100%. For the same compound, the Activity in the test on Plasmodium falciparum worked out at 100%; in test [13], 99%; in test [14] it was 95%; in [15], 100%; in [16] it was 92%; in [17] it was 7.1%. Further, the Activity in test [18] amounted to 89%; in test [19] it was 92%; in test [20], 87%; in [21], 100%.
